Screening results deposited in PubChem BioAssay by several laboratories.
A selection: hits, their analogues and other compounds. The true share with any hit is near 3.2%.
JMJD2C inh – inhibitors of GASC-1 histone demethylase, primary screen, biochemical, fluorescence, DELFIA europium | Lysine-specific demethylase 4C (Homo sapiens), Q9H3R0 | 330,000 compounds, 0.069% hits | AID 2099, 2009 | inhibition, % at 2.35 µM | GST-JMJD2C(1-420) H3K9me3 demethylation;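 active = more than half of a compound's replicate wells show inhibition beyond 50%, single wells judged on their own value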;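 note: signal counts dimethyl H3K9 product captured on neutravidin plate; 0% = median of DMSO wells and 100% = 0.3 times that DMSO median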
DAX1 inh-1 – DAX1 (NR0B1) inhibitors on StAR promoter, primary screen, cell-based, luminescence, SF-1 (NR5A1), full-length DAX-1; inhibition, % at 6.8 µM; HEK293T StAR-luciferase reporter, SF-1/DAX-1 repression relief; 370,000 compounds, 1.1% hits;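 active = inhibition above the mean over all tested compounds plus 3 SD, cut at about 3.6% in these data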;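 note: 0% = DAX-1 cells with DMSO and 100% = cells lacking DAX-1 with DMSO; higher inhibition means more luminescence from relief of DAX-1 repression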
NR2E3 ag-1 – inhibitors of NR2E3-RetCOR corepressor binding, primary screen, NR2E3 agonist project, biochemical, TR-FRET, GST-NR2E3, biotin-RetCOR | 1536-well | 320,000 compounds, 0.12% hits | inhibition of corepressor binding, % at 4.78 µM | Photoreceptor-specific nuclear receptor (Homo sapiens), Q9Y5X4;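 active = percent inhibition above the cutoff of mean plus 3 SD of all tested compounds, set per screening campaign, cut at about 20% in these data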;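 note: 0% = DMSO wells and 100% = biotin wells as full block of FRET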
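Material – GST-tagged NR2E3 plus biotinylated RetCOR corepressor · Quantity – NR2E3 fusion 1.35 nM · Times – 5 h incubation at 4 °C · Medium – pH 7.5 Tris-based buffer · Technique – TR-FRET, Eu(K)-anti-GST donor, streptavidin-D2 acceptor, ex 340, em 617/671 nm · Benchmarks – high control biotin, low control 0.6% DMSO · Format – 1536-well plates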
NR2E3 ag-2 – NR2E3 agonists in two-hybrid cells, primary screen, cell-based, luminescence, CHO-S, Gal4-NCOR/VP16-NR2E3. 360,000 compounds, 0.35% hits. luciferase. Photoreceptor-specific nuclear receptor (Homo sapiens), Q9Y5X4. AID 602229, 2012. inhibition of corepressor binding, % at 3.98 µM;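 active = inhibition above the mean of all tested compounds plus 3 SD, cut at about 70% in these data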;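 note: 0% = DMSO with NR2E3 transfected cells and 100% = cells lacking NR2E3 construct; higher means lower luciferase signal from less NR2E3 corepressor binding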
SMARCA2 activ – SMARCA2 (BRM) function activators, primary screen, cell-based, luminescence, high throughput; activation, % at 9.1 µM; MG213 cells, MMTV-luciferase reporter, dexamethasone, overnight; 370,000 compounds, 1% hits; AID 652017, 2013; in the data active = activation above about 7.8%;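 note: 0% = vehicle wells and 100% = reference activator wells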
DAX1 inh-2 – DAX1 (NR0B1) inhibitors, primary screen, cell-based, HEK293, Gal4-DAX1, luciferase luminescence. inhibition, % at 6.75 µM. 340,000 compounds, 0.99% hits. HEK293 Gal4-DAX1 luciferase reporter. Nuclear receptor subfamily 0 group B member 1 (Homo sapiens), P51843;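 active = inhibition above the mean over all tested compounds plus 3 SD, cut at about 4.2% in these data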;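 note: 0% = DAX1-transfected cells with DMSO and 100% = empty-vector control cells with DMSO; inhibition shows as a rise in luminescence from relieved DAX1 repression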
Target sequence (P51843 207-470 limits assumed): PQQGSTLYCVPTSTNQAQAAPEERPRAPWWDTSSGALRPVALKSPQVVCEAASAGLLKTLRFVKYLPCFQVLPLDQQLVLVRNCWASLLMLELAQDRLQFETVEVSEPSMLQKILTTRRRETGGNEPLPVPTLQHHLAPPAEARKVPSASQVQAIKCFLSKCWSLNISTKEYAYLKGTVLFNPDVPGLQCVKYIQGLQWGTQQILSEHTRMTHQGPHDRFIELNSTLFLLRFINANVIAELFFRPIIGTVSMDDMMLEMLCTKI
DAX1 conf – DAX1 (NR0B1) inhibitors relieving SF-1 repression, confirmation, cell-based, luminescence, HEK293T, full-length DAX-1, SF-1 activated StAR promoter | 2,400 compounds, 87% hits | shares compounds with DAX1 inh-1 | HEK293T StAR-promoter luciferase reporter, SF-1/DAX-1 repression | inhibition, % at 6.8 µM;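 active = inhibition above the average of every tested compound plus 3 SD, cut at about 3.8% in these data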;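 note: 0% = DAX-1 cells with DMSO and 100% = no DAX-1 control cells with DMSO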
Target sequence (P51843 whole entry, looked up): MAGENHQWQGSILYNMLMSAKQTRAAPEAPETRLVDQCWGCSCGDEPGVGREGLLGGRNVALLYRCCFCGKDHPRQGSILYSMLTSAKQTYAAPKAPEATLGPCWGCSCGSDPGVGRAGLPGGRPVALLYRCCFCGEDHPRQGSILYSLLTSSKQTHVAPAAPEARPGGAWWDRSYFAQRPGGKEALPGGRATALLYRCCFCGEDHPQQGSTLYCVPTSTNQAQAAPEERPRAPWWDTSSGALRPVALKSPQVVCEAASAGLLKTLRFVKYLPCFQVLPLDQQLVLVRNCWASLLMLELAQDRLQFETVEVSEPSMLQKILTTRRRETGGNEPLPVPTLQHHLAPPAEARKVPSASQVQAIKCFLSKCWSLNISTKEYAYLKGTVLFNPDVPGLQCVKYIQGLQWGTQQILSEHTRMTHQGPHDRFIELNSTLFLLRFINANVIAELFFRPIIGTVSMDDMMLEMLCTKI
SF1 mutant ctr – StAR reporter signal changes without DAX1, counter-screen for DAX1 inhibitor project, cell-based, luminescence, AF-2 mutant SF-1, transactivation. shares compounds with DAX1 inh-1. HEK293 StAR-luciferase, SF-1 AF2 mutant. inhibition, % at 6.8 µM. 2,400 compounds, 78% hits;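 active = inhibition above the mean of all tested compounds plus 3 SD, cut at about 3% in these data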;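 note: 0% = DAX-1 transfected cells with DMSO and 100% = cells without DAX-1 with DMSO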
Active calls of the source: *.

How did COc1ccc(CCN(Cc2cccs2)S(=O)(=O)c2ccc(F)cc2)cc1OC do in these assays?
DAX1 inh-1: -3; SMARCA2 activ: -9

Results for O=C(Nc1ccc(N2CCCCC2)cc1)c1ccccc1 ?
JMJD2C inh: 7; DAX1 inh-1: 7.3*; NR2E3 ag-1: 0; NR2E3 ag-2: -152; SMARCA2 activ: 3; DAX1 inh-2: -1; DAX1 conf: 17*; SF1 mutant ctr: 6.7*

How did CCCCN1/C(=C/c2cccc[n+]2C)Sc2cc(NC(C)=O)ccc21 do in these assays?
JMJD2C inh: 36; DAX1 inh-1: 0; NR2E3 ag-1: -3; NR2E3 ag-2: -16; SMARCA2 activ: -2; DAX1 inh-2: 2

How did COc1ccc(C(=O)C[n+]2cn(C(F)F)c3ccccc32)c(F)c1 do in these assays?
JMJD2C inh: 38; DAX1 inh-1: 7.3*; NR2E3 ag-1: 0; NR2E3 ag-2: -133; SMARCA2 activ: 4; DAX1 inh-2: 1; DAX1 conf: 2; SF1 mutant ctr: 3.9*

What do the screens show for `COc1ccc(/C=C2\CC3(OC(=O)C4CCCCC4)CCCN2C3)cc1` (stereo not drawn)?
DAX1 inh-1: 1; SMARCA2 activ: -3

How did Cc1cccc(C(=O)Nc2nc3ncccn3c2-c2ccc(C(F)(F)F)cc2)c1 do in these assays?
DAX1 inh-1: -1; SMARCA2 activ: -2

What do the screens show for `COc1ccc(CNC(=O)C(C)OC(=O)CO/N=C(\C)c2ccc3c(c2)OCO3)cc1` (stereo not drawn)?
JMJD2C inh: -1; DAX1 inh-1: 1; NR2E3 ag-1: -1; NR2E3 ag-2: 10; SMARCA2 activ: 2; DAX1 inh-2: 0

What do the screens show for `CC(=O)CCSc1ncnc2sc(-c3ccccc3)cc12`?
JMJD2C inh: -11; DAX1 inh-1: 13*; NR2E3 ag-1: 0; NR2E3 ag-2: -108; SMARCA2 activ: 7; DAX1 inh-2: 2; DAX1 conf: 16*; SF1 mutant ctr: 7.9*

Results for Cc1ccnc(NC(=O)COc2ccccc2[N+](=O)[O-])c1 ?
DAX1 inh-1: 4.9*; NR2E3 ag-2: -157; SMARCA2 activ: 3; DAX1 inh-2: 0; DAX1 conf: 13*; SF1 mutant ctr: 5.2*

How did Oc1[nH]c2ccccc2c1C=Nc1ccc2c(c1)OCO2 do in these assays?
JMJD2C inh: 11; DAX1 inh-1: 6.6*; NR2E3 ag-1: -2; NR2E3 ag-2: -124; SMARCA2 activ: 4; DAX1 inh-2: 5.1*; DAX1 conf: 16*; SF1 mutant ctr: 8.2*

Results for N#Cc1ccc(/C=C2\CC3(OC(=O)c4cccc(F)c4)CCCN2C3)cc1 (stereo not drawn) ?
DAX1 inh-1: -2; SMARCA2 activ: -2

How did CC(=O)Nc1ccc(S(=O)(=O)C(C#N)c2nc3ccccc3nc2NCCO)cc1 (stereo not drawn) do in these assays?
JMJD2C inh: 2; DAX1 inh-1: 1; NR2E3 ag-1: 1; NR2E3 ag-2: -3; SMARCA2 activ: -2; DAX1 inh-2: 4

How did COc1ccc(CCC(=O)NNC(=O)c2ccccn2)cc1OC do in these assays?
DAX1 inh-1: 0; NR2E3 ag-2: -43; SMARCA2 activ: -1; DAX1 inh-2: 0

How did CCOc1cccc2cc(-c3csc(NC(=O)CCC(=O)NCCN4CCCCC4C)n3)c(=O)oc12 (stereo not drawn) do in these assays?
JMJD2C inh: 3; DAX1 inh-1: 6.5*; NR2E3 ag-1: 2; NR2E3 ag-2: -162; SMARCA2 activ: 7.9*; DAX1 inh-2: 3; DAX1 conf: 14*; SF1 mutant ctr: 7.0*

How did COC(=O)[C@]12C[C@H](CC(=O)NCCCN3CCCC3=O)C(=O)N(CCC3=CCCCC3)C1=C[C@H](C1CCCC1)O[C@@H]2C do in these assays?
DAX1 inh-1: -1; SMARCA2 activ: -3

How did Cc1ccc2c(c1)C(=O)CC(c1ccccc1)S2 (stereo not drawn) do in these assays?
DAX1 inh-1: 19*; NR2E3 ag-2: -145; SMARCA2 activ: 5; DAX1 inh-2: 3; DAX1 conf: 13*; SF1 mutant ctr: 7.4*

What do the screens show for `CCOC(=O)c1cccc(NC(=O)Nc2ccc(OCC)cc2)c1`?
JMJD2C inh: -1; DAX1 inh-1: 0; NR2E3 ag-1: -1; NR2E3 ag-2: -158; SMARCA2 activ: 0; DAX1 inh-2: -3

What do the screens show for `O=c1cc(-c2ccccc2)oc2ccc3ccccc3c12`?
DAX1 inh-1: 4.6*; NR2E3 ag-2: -89; SMARCA2 activ: 2; DAX1 inh-2: -5; DAX1 conf: 0; SF1 mutant ctr: -4

Results for COc1ccc(C(=O)NN/C(=N/S(=O)(=O)c2ccc(C)cc2)c2ccccc2)cc1 ?
JMJD2C inh: -1; DAX1 inh-1: 4.6*; NR2E3 ag-1: -2; NR2E3 ag-2: -147; SMARCA2 activ: -1; DAX1 inh-2: 3; DAX1 conf: 9.2*; SF1 mutant ctr: 4.4*

Results for COc1ccc2nc(Nc3ccccc3)sc2c1 ?
JMJD2C inh: -5; DAX1 inh-1: 7.3*; NR2E3 ag-1: 0; NR2E3 ag-2: -154; SMARCA2 activ: 5; DAX1 inh-2: 3; DAX1 conf: 12*; SF1 mutant ctr: 9.5*

How did Cc1cccc(C(=O)Nc2nnc(SCC(=O)NCc3ccco3)s2)c1 do in these assays?
JMJD2C inh: 1; DAX1 inh-1: 5.6*; NR2E3 ag-1: 2; NR2E3 ag-2: -16; SMARCA2 activ: 2; DAX1 inh-2: 1; DAX1 conf: 3; SF1 mutant ctr: 3

How did Cc1cccnc1Nc1nc(-c2ccc(O)cc2)cs1 do in these assays?
JMJD2C inh: 40; DAX1 inh-1: 2; NR2E3 ag-1: 3; NR2E3 ag-2: -104; SMARCA2 activ: 4; DAX1 inh-2: 2

What do the screens show for `O=C(Nc1ccc(CN2CCOCC2)cc1)c1cc2ccccn2n1`?
JMJD2C inh: 10; DAX1 inh-1: 6.2*; NR2E3 ag-1: -5; NR2E3 ag-2: -108; SMARCA2 activ: -1; DAX1 inh-2: -2; DAX1 conf: 9.8*; SF1 mutant ctr: 3.0*
